Reference: ChEMBL document CHEMBL3877264, “Quinolidene-rhodanine conjugates: Facile synthesis and biological evaluation” (Eur J Med Chem, 2017)
≈ marks a conversion by molar mass, not a printed value.

Legend:
Assay type in all cases: functional
Escherichia coli [1] = assay: Growth inhibition of Escherichia coli NCIM 2688 at 30 ug/ml measured after 8 hrs relative to control; conditions: NCIM 2688, 8 h, read-out: GI
How it was run: (§1)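 Bacteria grown in LB at 37 °C and 180 rpm to OD 1. Compounds added to wells, then 0.1% inoculum of 1 OD culture (620 nm). Growth read as OD at 620 nm after 8 h for gram-negative and after 12 h for gram-positive strains.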

Escherichia coli [2] = assay: Growth inhibition of Escherichia coli NCIM 2688 at 3 ug/ml measured after 8 hrs relative to control; conditions: NCIM 2688, 8 h, read-out: GI; how it was run: as §1
Staphylococcus aureus [3] = assay: Growth inhibition of Staphylococcus aureus NCIM 2010 at 10 ug/ml measured after 12 hrs relative to control; conditions: NCIM 2010, 12 h, read-out: GI; how it was run: as §1
Staphylococcus aureus [4] = assay: Growth inhibition of Staphylococcus aureus NCIM 2010 at 30 ug/ml measured after 12 hrs relative to control; conditions: NCIM 2010, 12 h, read-out: GI; how it was run: as §1
Staphylococcus aureus [5] = assay: Antibacterial activity against of Staphylococcus aureus NCIM 2010 measured after 12 hrs; conditions: NCIM 2010, 12 h; how it was run: as §1
Candida albicans = assay: Antifungal activity against Candida albicans NCIM 3471 by standard agar method
How it was run: (§2)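 MICs determined by standard agar method; DMSO as solvent control.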

Aspergillus flavus = assay: Antifungal activity against Aspergillus flavus NCIM 539 by standard agar method; how it was run: as §2
[6] = system: Mycobacterium tuberculosis; assay: Growth inhibition of Mycobacterium bovis BCG ATCC 35743 at active stage measured after 8 days by nitrate reductase dye based two fold dilution method; conditions: BCG str. ATCC 35743, 192 h
How it was run: (§3)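 M. bovis BCG was grown in Dubos medium and assayed in Mycobacterium pheli minimal medium (pH 6.6), with compounds from DMSO stocks. Incubation lasted 8 days for active and 12 days for dormant cultures. Viability was read by nitrate reductase at 540 nm against cell-free blanks, with vehicle set as 100% growth. Primary screen was at 30, 10 and 3 µg/ml, in triplicate, mean ± SD. MIC was taken from dose-response curves.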

Pseudomonas fluorescens [7] = assay: Growth inhibition of Pseudomonas fluorescens NCIM 2036 at 3 ug/ml measured after 8 hrs relative to control; conditions: NCIM 2036, 8 h, read-out: GI; how it was run: as §1
Pseudomonas fluorescens [8] = assay: Growth inhibition of Pseudomonas fluorescens NCIM 2036 at 30 ug/ml measured after 8 hrs relative to control; conditions: NCIM 2036, 8 h, read-out: GI; how it was run: as §1
[9] = Antifungal activity against Cryptococcus neoformans NCIM 576 by standard agar method; how it was run: as §2
Bacillus subtilis [10] = assay: Growth inhibition of Bacillus subtilis NCIM 2079 at 3 ug/ml measured after 12 hrs relative to control; conditions: NCIM 2079, 12 h, read-out: GI; how it was run: as §1
Pseudomonas fluorescens [11] = assay: Antibacterial activity against Pseudomonas fluorescens NCIM 2036 measured after 8 hrs; conditions: NCIM 2036, 8 h; how it was run: as §1
Bacillus subtilis [12] = assay: Antibacterial activity against Bacillus subtilis NCIM 2079 measured after 12 hrs; conditions: NCIM 2079, 12 h; how it was run: as §1
Bacillus subtilis [13] = assay: Growth inhibition of Bacillus subtilis NCIM 2079 at 30 ug/ml measured after 12 hrs relative to control; conditions: NCIM 2079, 12 h, read-out: GI; how it was run: as §1
[14] = system: Mycobacterium tuberculosis; assay: Growth inhibition of Mycobacterium bovis BCG ATCC 35743 at dormant stage at 3 ug/ml measured after 12 days by nitrate reductase dye based two fold dilution method relative to control; conditions: BCG str. ATCC 35743, 288 h, read-out: GI; how it was run: as §3
Pseudomonas fluorescens [15] = assay: Growth inhibition of Pseudomonas fluorescens NCIM 2036 at 10 ug/ml measured after 8 hrs relative to control; conditions: NCIM 2036, 8 h, read-out: GI; how it was run: as §1
[16] = system: Mycobacterium tuberculosis; assay: Growth inhibition of Mycobacterium bovis BCG ATCC 35743 at dormant stage at 30 ug/ml measured after 12 days by nitrate reductase dye based two fold dilution method relative to control; conditions: BCG str. ATCC 35743, 288 h, read-out: GI; how it was run: as §3
[17] = Antifungal activity against Fusarium oxysporum NCIM 1332 by standard agar method; how it was run: as §2
[18] = system: Mycobacterium tuberculosis; assay: Growth inhibition of Mycobacterium tuberculosis H37Ra ATCC 25177 at active stage measured after 8 days by XTT dye based two fold dilution method; conditions: H37Ra ATCC 25177, 192 h
How it was run: (§4)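 MTB H37Ra was grown in Dubos medium, then exposed in Mycobacterium pheli minimal medium (pH 6.6) to compounds dissolved in DMSO. The assay ended on day 8 (active) or day 12 (dormant). Viable cells were measured by XTT reduction menadione assay at 470 nm, blank-corrected, relative to vehicle control. Triplicates were expressed as mean ± SD. MIC came from dose-response curves.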

Bacillus subtilis [19] = assay: Growth inhibition of Bacillus subtilis NCIM 2079 at 10 ug/ml measured after 12 hrs relative to control; conditions: NCIM 2079, 12 h, read-out: GI; how it was run: as §1
Staphylococcus aureus [20] = assay: Growth inhibition of Staphylococcus aureus NCIM 2010 at 3 ug/ml measured after 12 hrs relative to control; conditions: NCIM 2010, 12 h, read-out: GI; how it was run: as §1
[21] = system: Mycobacterium tuberculosis; assay: Growth inhibition of Mycobacterium bovis BCG ATCC 35743 at dormant stage measured after 12 days by nitrate reductase dye based two fold dilution method; conditions: BCG str. ATCC 35743, 288 h; how it was run: as §3
Escherichia coli [22] = assay: Antibacterial activity against Escherichia coli NCIM 2688 measured after 8 hrs; conditions: NCIM 2688, 8 h; how it was run: as §1
[23] = system: Mycobacterium tuberculosis; assay: Growth inhibition of Mycobacterium bovis BCG ATCC 35743 at dormant stage at 10 ug/ml measured after 12 days by nitrate reductase dye based two fold dilution method relative to control; conditions: BCG str. ATCC 35743, 288 h, read-out: GI; how it was run: as §3
Aspergillus niger = assay: Antifungal activity against Aspergillus niger NCIM 1196 by standard agar method; how it was run: as §2
Escherichia coli [24] = assay: Growth inhibition of Escherichia coli NCIM 2688 at 10 ug/ml measured after 8 hrs relative to control; conditions: NCIM 2688, 8 h, read-out: GI; how it was run: as §1
[25] = system: Mycobacterium tuberculosis; assay: Growth inhibition of Mycobacterium tuberculosis H37Ra ATCC 25177 at dormant stage measured after 12 days by XTT dye based two fold dilution method; conditions: H37Ra ATCC 25177, 288 h; how it was run: as §4

Compound | inhibition of growth at 30 µg/mL (Escherichia coli [1]) | inhibition of growth at 3 µg/mL (Escherichia coli [2]) | inhibition of growth at 10 µg/mL (Staphylococcus aureus [3]) | inhibition of growth at 30 µg/mL (Staphylococcus aureus [4]) | MIC (Staphylococcus aureus [5]) | MIC (Candida albicans) | MIC (Aspergillus flavus) | IC50 [6] | IC90 [6] | inhibition of growth at 3 µg/mL (Pseudomonas fluorescens [7]) | inhibition of growth at 30 µg/mL (Pseudomonas fluorescens [8]) | MIC [9] | inhibition of growth at 3 µg/mL (Bacillus subtilis [10]) | MIC (Pseudomonas fluorescens [11]) | MIC (Bacillus subtilis [12]) | inhibition of growth at 30 µg/mL (Bacillus subtilis [13]) | inhibition of growth at 3 µg/mL [14] | inhibition of growth at 10 µg/mL (Pseudomonas fluorescens [15]) | inhibition of growth at 30 µg/mL [16] | MIC [17] | other results
Cc1ccc2cc(/C=C3\SC(=S)N(CC(=O)O)C3=O)c(Cl)nc2c1 | -12.5% | 1.9% | -23.6% | -16% | > 30 µg/mL | 125 µg/mL (≈ 330 µM) | 100 µg/mL (≈ 264 µM) | > 30 µg/mL | > 30 µg/mL | -11.5% | -8.32% | 150 µg/mL (≈ 396 µM) | 2.07% | > 30 µg/mL | > 30 µg/mL | 2.96% | 22.7% | -10.7% | 11.4% | 125 µg/mL (≈ 330 µM) | IC50 [18]: > 30 µg/mL; IC90 [18]: > 30 µg/mL; inhibition of growth at 10 µg/mL (Bacillus subtilis [19]): -1.27%; inhibition of growth at 3 µg/mL (Staphylococcus aureus [20]): -13.1%; IC50 [21]: > 30 µg/mL; IC90 [21]: > 30 µg/mL; MIC (Escherichia coli [22]): > 30 µg/mL; inhibition of growth at 10 µg/mL [23]: 22.4%; MIC (Aspergillus niger): 75 µg/mL (≈ 198 µM); inhibition of growth at 10 µg/mL (Escherichia coli [24]): 2.04%; IC50 [25]: > 30 µg/mL; IC90 [25]: > 30 µg/mL
COc1ccc2nc(Cl)c(/C=C3\SC(=S)N(CCC(=O)O)C3=O)cc2c1 | 13.5% | 20.7% | -21.7% | -16.1% | > 30 µg/mL | 125 µg/mL (≈ 306 µM) | 100 µg/mL (≈ 245 µM) | > 30 µg/mL | > 30 µg/mL | -4.49% | -27.3% | 150 µg/mL (≈ 367 µM) | -6.61% | > 30 µg/mL | > 30 µg/mL | -3.99% | 25.4% | -17% | 27.2% | 175 µg/mL (≈ 428 µM) | IC50 [18]: > 30 µg/mL; IC90 [18]: > 30 µg/mL; inhibition of growth at 10 µg/mL (Bacillus subtilis [19]): -1.08%; inhibition of growth at 3 µg/mL (Staphylococcus aureus [20]): -2.06%; IC50 [21]: > 30 µg/mL; IC90 [21]: > 30 µg/mL; MIC (Escherichia coli [22]): > 30 µg/mL; inhibition of growth at 10 µg/mL [23]: 27.2%; MIC (Aspergillus niger): 175 µg/mL (≈ 428 µM); inhibition of growth at 10 µg/mL (Escherichia coli [24]): 14.4%; IC50 [25]: > 30 µg/mL; IC90 [25]: > 30 µg/mL
O=C(O)CN1C(=O)/C(=C/c2cc3cc(Cl)ccc3nc2Cl)SC1=S | -14% | -12.7% | 3.88% | -32.2% | > 30 µg/mL | 125 µg/mL (≈ 313 µM) | 150 µg/mL (≈ 376 µM) | > 30 µg/mL | > 30 µg/mL | -72.5% | -2.12% | 125 µg/mL (≈ 313 µM) | -4.86% | > 30 µg/mL | > 30 µg/mL | 1.23% | -9.46% | -1.23% | 9.92% | 150 µg/mL (≈ 376 µM) | IC50 [18]: > 30 µg/mL; IC90 [18]: > 30 µg/mL; inhibition of growth at 10 µg/mL (Bacillus subtilis [19]): -12.6%; inhibition of growth at 3 µg/mL (Staphylococcus aureus [20]): -1.15%; IC50 [21]: > 30 µg/mL; IC90 [21]: > 30 µg/mL; MIC (Escherichia coli [22]): > 30 µg/mL; inhibition of growth at 10 µg/mL [23]: 2.07%; MIC (Aspergillus niger): 100 µg/mL (≈ 250 µM); inhibition of growth at 10 µg/mL (Escherichia coli [24]): -12.4%; IC50 [25]: > 30 µg/mL; IC90 [25]: > 30 µg/mL
Cc1ccc2nc(Cl)c(/C=C3\SC(=S)N(CC(=O)O)C3=O)cc2c1 | -6.72% | -1.08% | -6.18% | -5.17% | > 30 µg/mL | 125 µg/mL (≈ 330 µM) | 150 µg/mL (≈ 396 µM) | > 30 µg/mL | > 30 µg/mL | -67.2% | 13.2% | 125 µg/mL (≈ 330 µM) | -24.1% | > 30 µg/mL | > 30 µg/mL | 1.48% | 14.9% | -7.54% | -0.24% | 150 µg/mL (≈ 396 µM) | IC50 [18]: > 30 µg/mL; IC90 [18]: > 30 µg/mL; inhibition of growth at 10 µg/mL (Bacillus subtilis [19]): -6.38%; inhibition of growth at 3 µg/mL (Staphylococcus aureus [20]): 0.77%; IC50 [21]: > 30 µg/mL; IC90 [21]: > 30 µg/mL; MIC (Escherichia coli [22]): > 30 µg/mL; inhibition of growth at 10 µg/mL [23]: 13.5%; MIC (Aspergillus niger): 175 µg/mL (≈ 462 µM); inhibition of growth at 10 µg/mL (Escherichia coli [24]): 0.409%; IC50 [25]: > 30 µg/mL; IC90 [25]: > 30 µg/mL
